Measured values collected from several papers.
Converted amounts (≈) assume the structure as drawn.

For O=C(O)CN1C(=O)/C(=C/c2ccc(-c3ccc(N(c4ccccc4)c4ccccc4)cc3)c3ccccc23)SC1=S, the MIC was 1000 µg/mL (≈ 1750 µM) (Streptococcus pneumoniae; microbial growth, broth dilution; ATCC49619).
With O=S(=O)(Oc1cccc2cccnc12)c1cccs1 the IC50 was 443 µg/mL (≈ 1520 µM) (Klebsiella pneumoniae; microbial growth, broth dilution; ATCC700603).
The inhibition zone of CCOC(=O)C=c1[nH]c(=O)c(=Cc2cn(-c3ccccc3)nc2-c2ccc(C)cc2)s1 is reported as 13 mm (Klebsiella pneumoniae; microbial growth, well diffusion; 100000 µg/mL).
For O=c1cc[nH]c(=O)[nH]1, the activity vs control was 101% (Cryptosporidium parvum; parasite growth, imaging; HCT-8; 1 mM, 24 h, intracellular).
With c1ccc(-n2cc(COc3cccc4cccnc34)nn2)cc1 the IC50 was 401 µg/mL (≈ 1330 µM) (Klebsiella pneumoniae; microbial growth, broth dilution; ATCC700603).
The EC90 of Oc1cccc2[nH]ccc12 is reported as 2.77 mM (Cryptosporidium parvum; parasite growth; HCT-8; 24 h, intracellular).
For NS(=O)(=O)c1ccc(-n2cc(COc3cccc4cccnc34)nn2)cc1, the IC50 was 866 µg/mL (≈ 2270 µM) (Klebsiella pneumoniae; microbial growth, broth dilution; ATCC700603).
O=C1NC(=S)S/C1=C\c1c2ccccc2c(-c2ccc(N(c3ccccc3)c3ccccc3)cc2)c2ccccc12 has an MIC of over 1000 µg/mL (Streptococcus pneumoniae; microbial growth, broth dilution; ATCC49619).
CCOC(=O)c1c(N)csc1-c1cn(-c2ccccc2)nc1-c1ccc(C)cc1 has an MBC of 0.25 µg/mL (≈ 0.62 µM) (Klebsiella pneumoniae; microbial killing, broth dilution).
